# Experimental data published in ChEMBL document CHEMBL1795261, “HIF-1α inhibitors: synthesis and biological evaluation of novel moracin O and P analogues” (Eur J Med Chem, 2011).
# Active and inactive are the calls of the source. The rule behind the calls is not given here.
# Tests used:
# [1] = biological target: T1, Hypoxia-inducible factor 1-alpha (Homo sapiens, UniProt Q16665); assay: Inhibition of hypoxia-induced HIF1alpha activation in human Hep3B cells after 16 hrs by HRE-luciferase reporter assay; assay type: cell-based; details: hep 3b2
# Target sequence in this assay (Q16665 whole entry): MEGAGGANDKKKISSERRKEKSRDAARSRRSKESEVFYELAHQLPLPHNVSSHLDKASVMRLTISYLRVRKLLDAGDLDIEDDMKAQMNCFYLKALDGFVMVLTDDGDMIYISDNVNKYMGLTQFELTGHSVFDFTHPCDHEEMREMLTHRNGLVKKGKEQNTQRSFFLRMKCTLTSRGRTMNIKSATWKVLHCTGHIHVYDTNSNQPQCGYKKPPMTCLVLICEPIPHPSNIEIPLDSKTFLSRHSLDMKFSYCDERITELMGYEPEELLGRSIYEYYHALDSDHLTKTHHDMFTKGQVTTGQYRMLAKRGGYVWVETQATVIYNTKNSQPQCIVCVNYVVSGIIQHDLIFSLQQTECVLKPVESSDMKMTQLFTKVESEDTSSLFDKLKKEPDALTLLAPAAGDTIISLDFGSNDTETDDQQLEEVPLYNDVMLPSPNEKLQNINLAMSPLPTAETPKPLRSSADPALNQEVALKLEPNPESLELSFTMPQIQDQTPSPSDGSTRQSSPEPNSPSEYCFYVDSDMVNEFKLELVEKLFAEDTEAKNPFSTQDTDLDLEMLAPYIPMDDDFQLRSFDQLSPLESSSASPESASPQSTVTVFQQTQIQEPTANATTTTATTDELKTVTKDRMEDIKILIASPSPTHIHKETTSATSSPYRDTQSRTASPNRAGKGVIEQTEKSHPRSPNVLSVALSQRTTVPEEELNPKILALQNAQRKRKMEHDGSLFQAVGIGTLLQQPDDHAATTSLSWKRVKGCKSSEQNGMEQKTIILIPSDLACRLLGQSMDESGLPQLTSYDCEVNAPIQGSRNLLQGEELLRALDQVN
# [2] = Cytotoxicity against human Hep3B cells after 24 hrs by MTT assay; assay type: cell-based, Hep 3B2
# [3] = biological target: T1, Hypoxia-inducible factor 1-alpha; assay: Inhibition of hypoxia-induced HIF1alpha protein accumulation in nucleus of human Hep3B cells after 12 hrs by Western blot analysis; assay type: functional, cell-based; details: Hep 3B2
# Summary of the method: (§1)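 Hep3B cells were kept under normoxia or hypoxia for 12 h with or without compound. HIF-1α in nuclear extracts was detected by western blot, with the same blot reprobed for topoisomerase-I as loading control. Bands were quantified by image scanning in arbitrary units.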
# Target sequence in this assay (Q16665 whole entry, looked up): as the sequence (Q16665 whole entry) above
# [4] = biological target: T1, Hypoxia-inducible factor 1-alpha; assay: Inhibition of hypoxia-induced HIF1alpha protein accumulation in nucleus of human Hep3B cells after 12 hrs at 10 uM by Western blot analysis; assay type: functional, cell-based; details: Hep 3B2; summary of the method: as §1
# Target sequence in this assay (Q16665 whole entry, looked up): as the sequence (Q16665 whole entry) above
# [5] = biological target: T1, Hypoxia-inducible factor 1-alpha; assay: Inhibition of HIF1alpha-mediated VEGF production in human Hep3B cells under hypoxic condition after 17.5 hrs by ELISA; assay type: cell-based; details: Hep 3B2
# Summary of the method: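 Hep3B cells were held under normoxia or hypoxia for 17.5 h with or without compound. Secreted VEGF was then measured by ELISA in the culture supernatant.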
# Target sequence in this assay (Q16665 whole entry, looked up): as the sequence (Q16665 whole entry) above
Compound,IC50 [1] [µM],IC50 [2] [µM],inhibition [3],inhibition [4],inhibition [5]
CC1(C)Oc2cc(OC(=O)c3ccc(OCc4ccccc4)c(OCc4ccccc4)c3)ccc2CC1O (stereo not drawn),7.3,> 30,–,–,–
COc1ccccc1-c1cc2cc3c(cc2o1)OC(C(C)(C)O)C3 (stereo not drawn),0.58,> 30,–,–,–
CC1(C)Oc2cc(OC(=O)c3ccc(-c4cccc([N+](=O)[O-])c4)cc3)ccc2CC1O (stereo not drawn),17.5,> 30,–,–,–
CC1(C)Oc2cc(OC(=O)c3ccc(O)c(O)c3)ccc2CC1O (stereo not drawn),> 30,> 30,–,–,–
CC(C)(O)C1Cc2cc3cc(-c4cc(F)cc(F)c4)oc3cc2O1 (stereo not drawn),0.36,> 30,–,–,–
CC(C)(O)C1Cc2ccc(OC(=O)c3cc(OCc4ccccc4)cc(OCc4ccccc4)c3)cc2O1 (stereo not drawn),26.2,> 30,–,–,–
CCOC(=O)COc1ccc(-c2cc3cc4c(cc3o2)OC(C(C)(C)O)C4)cc1 (stereo not drawn),0.054,> 30,–,–,–
CC1(C)Oc2cc(OC(=O)c3ccc(O)cc3)ccc2CC1O (stereo not drawn),> 30,> 30,–,–,–
CC(C)(O)C1Cc2cc3cc(-c4ccncc4)oc3cc2O1 (stereo not drawn),1.1,> 30,–,–,–
CC(C)(O)C1Cc2ccc(OC(=O)c3ccc(Br)cc3)cc2O1 (stereo not drawn),> 30,> 30,–,–,–
CC1(C)Oc2cc3oc(-c4cc(O)cc(O)c4)cc3cc2CC1O (racemic) [(+/-)-MORACIN P],10.7,> 30,–,–,–
CC1(C)Oc2cc(OC(=O)c3ccc(OCc4ccccc4)cc3)ccc2CC1O (stereo not drawn),12.9,> 30,–,–,–
CC1(C)Oc2cc(OC(=O)c3ccc(-c4ccc(F)cc4F)cc3)ccc2CC1O (stereo not drawn),17.6,> 30,–,–,–
CC1(C)Oc2cc(OC(=O)c3cccc(OCc4ccccc4)c3)ccc2CC1O (stereo not drawn),5.3,> 30,–,–,–
COc1cccc(-c2ccc(C(=O)Oc3ccc4c(c3)OC(C(C)(C)O)C4)cc2)c1 (stereo not drawn),> 30,> 30,–,–,–
CC(C)(O)C1Cc2cc3cc(-c4ccccc4)oc3cc2O1 (stereo not drawn),0.054,> 30,–,–,–
CC1(C)Oc2cc(OC(=O)c3ccc(-c4cccc(C#N)c4)cc3)ccc2CC1O (stereo not drawn),> 30,> 30,–,–,–
COc1cccc(-c2cc3cc4c(cc3o2)OC(C(C)(C)O)C4)c1 (stereo not drawn),0.007,> 30,–,–,–

Compound,IC50 [1] [µM],IC50 [2] [µM],inhibition [3],inhibition [4],inhibition [5]
Cc1ccc(-c2cc3cc4c(cc3o2)OC(C(C)(C)O)C4)cc1 (stereo not drawn),0.31,> 30,–,–,–
COc1cc(OC)cc(-c2cc3cc4c(cc3o2)OC(C(C)(C)O)C4)c1 (stereo not drawn),0.01,> 30,–,–,–
CC1(C)Oc2cc(OC(=O)c3cc(O)cc(O)c3)ccc2CC1O (stereo not drawn),> 30,> 30,–,–,–
CC1(C)Oc2cc(OC(=O)c3cc(OCc4ccccc4)cc(OCc4ccccc4)c3)ccc2CC1O (stereo not drawn),2.6,> 30,–,–,–
CC(C)(O)[C@H]1Cc2cc3cc(-c4ccc(O)cc4)oc3cc2O1,0.001,> 30,Dose-dependent effect,Active,–
COc1ccc(-c2cc3cc4c(cc3o2)OC(C(C)(C)O)C4)cc1 (stereo not drawn),0.11,> 30,–,–,–
CC(C)(O)C1Cc2cc3cc(-c4ccc(O)cc4)oc3cc2O1 (stereo not drawn),0.0042,> 30,Dose-dependent effect,–,Dose-dependent effect
Cn1cncc1-c1cc2cc3c(cc2o1)OC(C(C)(C)O)C3 (stereo not drawn),> 0.03,> 30,–,–,–
CC(C)(O)C1Cc2cc3cc(-c4ccc(OCc5ccccc5)cc4)oc3cc2O1 (stereo not drawn),0.49,> 30,–,–,–
CC(C)(O)C1Cc2cc3cc(-c4cc(O)cc(O)c4)oc3cc2O1 (racemic) [MORACIN O],0.00676,> 30,–,–,–
CC(C)(O)C1Cc2ccc(OC(=O)c3ccc(-c4cccc([N+](=O)[O-])c4)cc3)cc2O1 (stereo not drawn),> 30,> 30,–,–,–
CC1(C)Oc2cc3oc(-c4cc(O)cc(O)c4)cc3cc2C[C@H]1O [MORACIN P],0.0107,–,–,–,–
CC(C)(O)C1Cc2ccc(OC(=O)c3cc(O)cc(O)c3)cc2O1 (stereo not drawn),> 30,> 30,–,–,–
CC1(C)Oc2cc(OC(=O)c3ccc(Br)cc3)ccc2CC1O (stereo not drawn),16.8,> 30,–,–,–
COc1cccc(-c2ccc(C(=O)Oc3ccc4c(c3)OC(C)(C)C(O)C4)cc2)c1 (stereo not drawn),17.2,> 30,–,–,–
CC(C)(O)[C@H]1Cc2cc3cc(-c4cc(O)cc(O)c4)oc3cc2O1,0.00676,–,Dose-dependent effect,–,–
CC(C)(O)C1Cc2cc3cc(-c4cccc(O)c4)oc3cc2O1 (stereo not drawn),0.046,> 30,–,–,–
